Reference: ChEMBL document CHEMBL4715681, “Targeting miRNA by tunable small molecule binders: peptidic aminosugar mediated interference in miR-21 biogenesis reverts epithelial to mesenchymal transition” (Medchemcomm, 2018)
In brackets after ≈: the same amount, converted by molar mass. Several values for one entry are separate records, joined by “and”; a condition that tells them apart may be missing. Identical values can stand only once. Activity calls are given as the source filed them. No cut-off for these calls is given here.

Key:
[1] = test system: microRNA 21; assay: Displacement of F-neo from premature miRNA21 (unknown origin) at 100 nM by fluorescence assay relative to control; format: nucleic-acid assay
Method in brief: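 Competition fluorescence: pre-miR21 (12.5 nM, annealed 75→25 °C at 1 °C/min) complexed with 100 nM F-neo in 10 mM phosphate, 25 mM KCl, 0.05 mM EDTA, pH 6.5. Test agent added at 100 nM. Emission read at ex 485/em 525 nm. Percent binding = (I−Ic)×100/(Ineo−Ic), referenced to 100 nM kanamycin; duplicate controls.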

[2] = test system: Pseudomonas aeruginosa; assay: Antibacterial activity against Pseudomonas aeruginosa ATCC 27853 assessed as reduction in bacterial growth incubated for 15 to 20 hrs by broth microdilution method; format: functional; settings: time 15-20 hrs
Method in brief: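 CLSI broth microdilution on exponential-phase bacteria, ~3 x 10⁵ cells/mL in cation-adjusted Mueller-Hinton broth. Serial 2-fold dilutions give final 50 to 0.78 μM from 10x stocks in 10% DMSO. Incubated 15-20 h at 37°C, humidified. Growth read at 595 nm; percent inhibition averaged from triplicates to give MIC.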

[3] = target: microRNA 21; assay: Displacement of F-neo from premature miRNA21 (unknown origin) by fluorescence assay; format: nucleic-acid assay
[4] = test system: Staphylococcus aureus; assay: Antibacterial activity against Staphylococcus aureus ATCC 25923 assessed as reduction in bacterial growth incubated for 15 to 20 hrs by broth microdilution method; format: functional; settings: time 15-20 hrs
Method in brief: (§1)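 MIC by CLSI broth microdilution on exponential-phase cultures, in triplicate. Compound stocks were made at 10× final in 10% DMSO and added to the bacterial suspension (about 3 x 10⁵ cells/mL in cation-adjusted Mueller-Hinton broth). Final concentrations were 2-fold serial dilutions from 50 μM to 0.78 μM. Plates were incubated humidified at 37°C for 15-20 h, growth was read as absorbance at 595 nm, and % inhibition was averaged from the triplicates.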

[5] = test system: MCF7; assay: Antiproliferative activity against human MCF7 cells assessed as reduction in Ki67 expression at 5 uM incubated for 48 hrs by fluorescence microscopy; format: functional, cell-based
Method in brief: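 MCF7 cells seeded on coverslips (8x10⁴ per well) and grown 24 h at 37 °C, 5% CO₂, then treated 48 h at 5 μM; untreated and kanamycin controls. Fixed in 3% paraformaldehyde, permeabilized with 0.2% Triton X-100, blocked with 0.5% BSA. Stained with anti-Ki67 (1:1000, overnight) and Alexa Fluor 488 secondary (1:2000, 2 h). Nuclear speckles imaged.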

[6] = test system: Escherichia coli; assay: Antibacterial activity against Escherichia coli ATCC 25922 assessed as reduction in bacterial growth at 64 uM incubated for 15 to 20 hrs by broth microdilution method relative to control; format: functional; settings: time 15-20 hrs, read-out: GI
[7] = test system: Pseudomonas aeruginosa; assay: Antibacterial activity against Pseudomonas aeruginosa ATCC 27853 assessed as reduction in bacterial growth at 64 uM incubated for 15 to 20 hrs by broth microdilution method relative to control; format: functional; settings: time 15-20 hrs, read-out: GI
[8] = test system: Staphylococcus aureus; assay: Antibacterial activity against methicillin-resistant Staphylococcus aureus ATCC 1960649 assessed as reduction in bacterial growth incubated for 15 to 20 hrs by broth microdilution method; format: functional; settings: time 15-20 hrs; method in brief: as §1
[9] = test system: Escherichia coli; assay: Antibacterial activity against Escherichia coli ATCC 25922 assessed as reduction in bacterial growth incubated for 15 to 20 hrs by broth microdilution method; format: functional; settings: time 15-20 hrs; method in brief: as §1
[10] = test system: Staphylococcus aureus; assay: Antibacterial activity against Staphylococcus aureus ATCC 25923 assessed as reduction in bacterial growth at 64 uM incubated for 15 to 20 hrs by broth microdilution method relative to control; format: functional; settings: time 15-20 hrs, read-out: GI
[11] = test system: Staphylococcus aureus; assay: Antibacterial activity against methicillin-resistant Staphylococcus aureus ATCC 1960649 assessed as reduction in bacterial growth at 64 uM incubated for 15 to 20 hrs by broth microdilution method relative to control; format: functional; settings: time 15-20 hrs; for inhibition of growth at 64 µM: read-out: GI
[12] = test system: Pseudomonas aeruginosa; assay: Antibacterial activity against Pseudomonas aeruginosa ATCC 27853 assessed as reduction in bacterial growth at 12.5 uM incubated for 15 to 20 hrs by broth microdilution method relative to control; settings: time 15-20 hrs
[13] = test system: Staphylococcus aureus; assay: Antibacterial activity against Staphylococcus aureus ATCC 25923 assessed as reduction in bacterial growth at 12.5 uM incubated for 15 to 20 hrs by broth microdilution method relative to control; settings: time 15-20 hrs
[14] = test system: Escherichia coli; assay: Antibacterial activity against Escherichia coli ATCC 25922 assessed as reduction in bacterial growth at 12.5 uM incubated for 15 to 20 hrs by broth microdilution method relative to control; settings: time 15-20 hrs
[15] = test system: microRNA 21; assay: Inhibition of premature miRNA-21 (unknown origin) transfected in human MCF7 cells assessed as reduction of maturation of pre-miRNA21 at 5 uM incubated for 48 hrs by qPCR analysis; format: cell-based
Method in brief: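 MCF7 cells treated 48 h at 5 μM, as for the Western blots. Total RNA extracted with TRIzol and DNase-treated; 400-500 ng polyadenylated and reverse-transcribed with oligo(dT) adaptor. SYBR qPCR run in triplicate for mature miR21, normalized to U6 snRNA, fold change by 2^-ΔΔCt.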

[16] = Cytotoxicity against human MCF7 cells assessed as reduction cell viability at 2.5 to 5 uM incubated for 24 hrs by MTT assay; format: cell-based; settings: dose 2.5-5 µM, read-out: INH
Method in brief: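 MTT assay in MCF7 cells seeded at 8000/well and treated 24 h after seeding at 0, 2.5, 5, 7.5 and 10 μM, in triplicate. After 24 h exposure, MTT (0.5 mg/ml) added for 4 h at 37 °C. Crystals dissolved in DMSO and absorbance read at 570 nm to give percent viable cells.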

[17] = test system: MCF7; assay: Antimigratory activity in human MCF7 cells assessed as […] at 5 uM incubated for 48 hrs by imaging analysis relative to control; format: functional
Method in brief: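 MCF-7 cells seeded densely and grown to confluence, then scratched with a pipette tip and washed with PBS. Treated at 5μM alongside an untreated well. Wound images quantified in ImageJ; three biological replicates, error bars ± S.D.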

[18] = test system: microRNA 21; assay: Inhibition of premature miRNA-21 (unknown origin) transfected in human MCF7 cells assessed as increase in PDCD4 expression at 5 uM incubated for 48 hrs by Western blot analysis; format: cell-based
Method in brief: (§2)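 MCF7 cells seeded at 4x10⁴/well, treated 24 h later at 5 μM for 48 h. Controls: antisense LNA transfected at 50 nM, kanamycin forms, streptomycin, untreated. Lysates (40 µg protein) run on SDS-PAGE and blotted to PVDF. Probed with PDCD4 or PTEN (1:1000) plus GAPDH (1:2000) antibodies overnight at 4 °C, then HRP secondary and ECL; bands quantified as fold change versus controls.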

[19] = test system: microRNA 21; assay: Inhibition of premature miRNA-21 (unknown origin) transfected in human MCF7 cells assessed as increase in PTEN expression at 5 uM incubated for 48 hrs by Western blot analysis; format: cell-based; method in brief: as §2
[20] = target: microRNA 21; assay: Binding affinity to pre-miRNA21 (unknown origin) by […]; format: nucleic-acid assay
Method in brief: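 Bio-layer interferometry (Octet RED96) with immobilized pre-miR21. Analytes run at 8-128 nM in 10 mM HEPES, 50 mM NaCl, 0.05% Tween20. Association 5 min, dissociation 10 min; regeneration in 50 mM NaOH, 1 M NaCl. KD derived from the binding curves.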

[21] = test system: MCF7; assay: Inhibition of epithelial-mesenchymal transition in human MCF7 cells increase in E-cadherin expression at 5 uM incubated for 48 hrs by inverted fluorescence microscopy

## NC[C@H]1O[C@H](O[C@H]2[C@H](O)[C@@H](O[C@H]3O[C@H](CO)[C@@H](O)[C@H](N)[C@H]3O)[C@H](N)C[C@@H]2N)[C@H](O)[C@@H](O)[C@@H]1O [KANAMYCIN]
[1]
  inhibition: 107% and 100%
[2]
  MIC: > 256 µM
[3]
  IC50: 1.1 µM
[4]
  MIC: 4 µM (≈ 1.94 µg/mL)
[5]
  inhibition: inactive
[6]
  inhibition of growth at 64 µM: 100%
[7]
  inhibition of growth at 64 µM: 11%
[8]
  MIC: > 256 µM
[9]
  MIC: 4 µM (≈ 1.94 µg/mL)
[10]
  inhibition of growth at 64 µM: 100%
[11]
  inhibition of growth at 64 µM: 41%

## N=C(N)NCCC[C@H](NC(=O)CCC(=O)NC[C@H]1O[C@H](O[C@@H]2[C@@H](O)[C@H](O[C@H]3O[C@H](CN)[C@@H](O)[C@H](O)[C@H]3O)[C@@H](N)C[C@H]2N)[C@H](O)[C@@H](N)[C@@H]1O)C(=O)N[C@@H](CS)C(N)=O
[12]
  growth inhibition (GI): inactive
[6]
  inhibition of growth at 64 µM: 13%
[10]
  inhibition of growth at 64 µM: 20%
[11]
  inhibition of growth at 64 µM: 25%

## C[C@@H](O)[C@H](NC(=O)[C@H](CCCNC(=N)N)NC(=O)CCC(=O)NC[C@H]1O[C@H](O[C@@H]2[C@@H](O)[C@H](O[C@H]3O[C@H](CN)[C@@H](O)[C@H](O)[C@H]3O)[C@@H](N)C[C@H]2N)[C@H](O)[C@@H](N)[C@@H]1O)C(N)=O
[13]
  growth inhibition (GI): inactive
[1]
  inhibition: 131%
[12]
  growth inhibition (GI): inactive
[14]
  growth inhibition (GI): inactive
[11]
  growth inhibition (GI): inactive

## NC[C@H]1O[C@H](O[C@H]2[C@H](O)[C@@H](O[C@H]3O[C@H](CNC(=O)CCC(=O)N[C@@H](Cc4ccccc4)C(=O)N[C@@H](CS)C(N)=O)[C@@H](O)[C@H](N)[C@H]3O)[C@H](N)C[C@@H]2N)[C@H](O)[C@@H](O)[C@@H]1O
[13]
  growth inhibition (GI): inactive
[1]
  inhibition: 140%
[15]
  inhibition: Active
[12]
  growth inhibition (GI): inactive
[14]
  growth inhibition (GI): inactive
[16]
  cytotoxicity at 24 h, up to 5 µM: 2%
[17]
  Activity: >50%
[18]
  inhibition: Active
[19]
  inhibition: Active
[11]
  inhibition of growth at 64 µM: 22%
[20]
  Kd: 0.0436 µM
[21]
  inhibition: Active

## NC[C@H]1O[C@H](O[C@H]2[C@H](O)[C@@H](O[C@H]3O[C@H](CNC(=O)CCC(=O)N[C@@H](Cc4ccc(O)cc4)C(=O)N[C@@H](CC(=O)O)C(N)=O)[C@@H](O)[C@H](N)[C@H]3O)[C@H](N)C[C@@H]2N)[C@H](O)[C@@H](O)[C@@H]1O
[13]
  growth inhibition (GI): inactive
[1]
  inhibition: 5%
[15]
  inhibition: Active
[12]
  growth inhibition (GI): inactive
[14]
  growth inhibition (GI): inactive
[18]
  inhibition: Active
[11]
  growth inhibition (GI): inactive

## N=C(N)NCCC[C@H](NC(=O)[C@H](CCCNC(=N)N)NC(=O)CCC(=O)NC[C@H]1O[C@H](O[C@@H]2[C@@H](O)[C@H](O[C@H]3O[C@H](CN)[C@@H](O)[C@H](O)[C@H]3O)[C@@H](N)C[C@H]2N)[C@H](O)[C@@H](N)[C@@H]1O)C(N)=O
[1]
  inhibition: 137%
[15]
  inhibition: Active
[6]
  inhibition of growth at 64 µM: 25%
[7]
  inhibition of growth at 64 µM: 11%
[18]
  inhibition: Active
[10]
  inhibition of growth at 64 µM: 29%
[11]
  inhibition of growth at 64 µM: 30%
[20]; dose 16.0 nM
  Activity: Active

## NC[C@H]1O[C@H](O[C@H]2[C@H](O)[C@@H](O[C@H]3O[C@H](CNC(=O)CCC(=O)N[C@@H](Cc4ccc(O)cc4)C(=O)N[C@@H](CS)C(N)=O)[C@@H](O)[C@H](N)[C@H]3O)[C@H](N)C[C@@H]2N)[C@H](O)[C@@H](O)[C@@H]1O
[1]
  inhibition: 133%
[12]
  growth inhibition (GI): inactive
[14]
  growth inhibition (GI): inactive
[5]
  inhibition: Active
[10]
  inhibition of growth at 64 µM: 34%
[11]
  inhibition of growth at 64 µM: 38%

## CN[C@@H]1[C@H](O[C@H]2[C@H](O[C@H]3[C@H](O)[C@@H](O)[C@H](N=C(N)N)[C@@H](O)[C@@H]3N=C(N)N)O[C@@H](C)[C@]2(O)C=O)O[C@@H](CO)[C@H](O)[C@H]1O
[1]
  inhibition: 107%
